In brackets after ≈: the same amount, converted by molar mass. Read-outs that look alike come from different tables or passages of the source.
How the values were obtained:
[1] = system: K. pneumoniae NB29017; assay: Electron microscopy of cell surface material; format: cell-based, Klebsiella pneumoniae; conditions: grown in SM medium with 32 μg/mL compound
Method in brief: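 K. pneumoniae NB29017 grown overnight with shaking at 37 °C in 10 mL SM medium, with or without test compound at 32 μg/mL. Diluted 1:50 into the same medium and grown to OD600 of about 2. Cells pelleted at 3000g and washed in Na-cacodylate pH 7.2. Fixed 2 h at 4 °C (2.5% glutaraldehyde, 1% tannic acid, 0.1 M Na-cacodylate, pH 7.2). Pelleted, taken up in cacodylate buffer and examined by electron microscopy.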

[2] = system: K. pneumoniae wbbM mutant (NB29018) co-cultured with T. pyriformis; assay: Tp/Kp co-culture assay with cell surface-defective wbbM mutant; format: cell-based, Klebsiella pneumoniae; conditions: Tp threshold 4625–18,500 Tp/mL
[3] = system: P. aeruginosa; conditions: against P. aeruginosa; cited from earlier work
[4] = system: K. pneumoniae NB29017; assay: Qualitative inhibition of mucoid appearance of colonies on solid LB agar; format: cell-based, Klebsiella pneumoniae; conditions: 4 fully mucoid, 0 nonmucoid, by eye
Method in brief: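 Test compound dissolved in DMSO (12.8 mg/mL stock) and mixed into melted LB agar at 0–16 μg/mL final, then set in six-well plates. Mucoid wild-type NB29017 streaked for single colonies in each well. Plates incubated 18 h at 37 °C, then 2 h at 4 °C. Mucoid appearance scored by eye from 0 (none) to 4 (normal hypermucoid).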

[5] = system: K. pneumoniae NB29017 co-cultured with T. pyriformis; assay: T. pyriformis/K. pneumoniae; format: cell-based, Klebsiella pneumoniae
[6] = Red blood cell hemolysis; format: cell-based, sheep; conditions: sheep, erythrocytes from defibrinated sheep blood, pH 7.5
[7] = system: erythrocytes from defibrinated sheep blood; assay: Red blood cell hemolysis; format: cell-based; conditions: Table 1; concentration causing 50% hemolysis
[8] = system: Staphylococcus aureus; assay: Antibacterial MIC, Gram-positive control; format: cell-based; conditions: read-out: MIC Sa
[9] = Cytotoxicity in K562 cells; format: cell-based; conditions: human
[10] = target: T1, P. aeruginosa LpxC (Pseudomonas aeruginosa, UniProt P47205); assay: Inhibition of purified LpxC enzyme; format: biochemical
T1 sequence (P47205 1-303): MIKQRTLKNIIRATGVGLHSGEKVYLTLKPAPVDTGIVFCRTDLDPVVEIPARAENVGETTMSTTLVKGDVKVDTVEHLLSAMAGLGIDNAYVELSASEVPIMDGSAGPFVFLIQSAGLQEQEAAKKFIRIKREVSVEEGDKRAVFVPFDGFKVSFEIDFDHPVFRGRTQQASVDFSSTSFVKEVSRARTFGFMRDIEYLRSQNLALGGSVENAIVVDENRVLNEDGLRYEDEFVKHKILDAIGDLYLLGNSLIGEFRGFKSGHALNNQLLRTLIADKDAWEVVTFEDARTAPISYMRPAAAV

[11] = system: K. pneumoniae (Kp); assay: Antibacterial MIC, broth; format: cell-based; conditions: Klebsiella pneumoniae, read-out: MIC, broth-based
[12] = system: K. pneumoniae NB29017; assay: Agar MIC; format: cell-based; conditions: Klebsiella pneumoniae, NB29017, read-out: agar MIC
[13] = system: K. pneumoniae NB29017; assay: Kp-only counterscreen for direct antibacterial activity; format: cell-based; conditions: Klebsiella pneumoniae, NB29017, read-out: IC50 for Kp only, hit from the HTS
[14] = read-out: Tp/Kp IC50, Table 2; expressed as μg/mL for comparison to agar values
[15] = read-out: IC50 Tp/Kp, Table 1; freshly dissolved powder, top concentration 20 μM

SMILES | qualitative score on solid medium ([4]; 2 μg/mL compound in agar) | qualitative score on solid medium ([4]; 4 μg/mL compound in agar) | qualitative score on solid medium ([4]; 8 μg/mL compound in agar) | qualitative score on solid medium ([4]; 16 μg/mL compound in agar) | IC50 [5, 14] | MIC [8] | IC50 [9] | IC50 [5, 15] | also measured
C=CCSc1nnc(C)c(O)n1 [D1, C=CCSc1nnc(C)c(O)n1, reference compound] | 4 | 3 | slight | 1 | 0.54 µg/mL | – | – | – | surface polysaccharide material by electron microscopy [1]: largely devoid of this; activity in the Tp/Kp wbbM assay [2]: largely retained; efficacy in an animal model of infection [3]: efficacy; IC50 ([5]; read-out: Tp/Kp IC50, D1 control on the same plate, Tp set at 25000): 2320 nM; IC50 ([5]; read-out: Tp/Kp IC50, D1 control on the same plate; Tp set at 25000): 2730 nM; IC50 ([5]; read-out: median IC50 for D1 across 28 hit confirmation runs, standard deviation of 0.3): 2000 nM
COc1ccc2nc(NC(=O)c3cc(=O)c4ccccc4o3)sc2c1 [compound 63, COc4ccc3N=C(NC(=O)C2=CC(=O)c1ccccc1O2)Sc3c4] | 0 | 0 | 0 | 0 | 0.04 µg/mL | > 128 µg/mL | 34400 nM | 110 nM | hemolysis at 1 h [6]: 8.3%; RBC hemolysis (HC50) [7]: 64 µM; qualitative score on solid medium ([4]; 1 μg/mL compound in agar): 1
CC(C)(N)C(NC(=O)c1ccc(OCC#CC2CC2)cc1)C(=O)NO (stereo not drawn) [compound 180, CC(C)(N)C(NC(=O)c1ccc(cc1)OCC#CC2CC2)C(=O)NO] | – | – | – | – | – | > 128 µg/mL | 69400 nM | 1140 nM | IC50 [10]: 40 nM
O=CN(O)CCCP(=O)(O)O [fosmidomycin] | – | – | – | – | – | – | – | – | MIC [11]: > 128 µg/mL; MIC [12]: 0.5 µg/mL (≈ 2.73 µM); IC50 ([5]; read-out: IC50 for Tp/Kp, hit from the HTS): < 78.1 nM; IC50 [13]: > 20000 nM
